High-throughput results from PubChem.
CaV13 FRET inh: Disruptors of the CACNA1D IQ motif to Ca2+-dependent inactivation inhibitor domain association, primary screening, Förster resonance energy transfer in intact living … | HEK cells, CFP/YFP FRET ICDI-IQ, plate reader, 10 min; percent FRET-ratio fall versus neutral wells | inhibition, % at 12.3 µM | actives 0.098% (n = 340,000) | AID 743397;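 active means mean replicate inhibition of at least 30% and at least 1% of replicates passing that level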;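 further: 0% = median of the neutral control wells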
NPR2 activator: human GC-B receptor activators, primary screen, HEK293 GC-B cells, cGMP TR-FRET, EC30 CNP. Atrial natriuretic peptide receptor 2 (Homo sapiens), P20594. 0% at EC30 CNP, 100% saturating CNP. activation, % at 10 µM. actives 0.11% (n = 370,000). AID 1920062, 2024;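 active means activation at 10 µM reaching about 35% in either raw or pattern-adjusted values, limit read from the data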
Target sequence (P20594 whole entry, looked up): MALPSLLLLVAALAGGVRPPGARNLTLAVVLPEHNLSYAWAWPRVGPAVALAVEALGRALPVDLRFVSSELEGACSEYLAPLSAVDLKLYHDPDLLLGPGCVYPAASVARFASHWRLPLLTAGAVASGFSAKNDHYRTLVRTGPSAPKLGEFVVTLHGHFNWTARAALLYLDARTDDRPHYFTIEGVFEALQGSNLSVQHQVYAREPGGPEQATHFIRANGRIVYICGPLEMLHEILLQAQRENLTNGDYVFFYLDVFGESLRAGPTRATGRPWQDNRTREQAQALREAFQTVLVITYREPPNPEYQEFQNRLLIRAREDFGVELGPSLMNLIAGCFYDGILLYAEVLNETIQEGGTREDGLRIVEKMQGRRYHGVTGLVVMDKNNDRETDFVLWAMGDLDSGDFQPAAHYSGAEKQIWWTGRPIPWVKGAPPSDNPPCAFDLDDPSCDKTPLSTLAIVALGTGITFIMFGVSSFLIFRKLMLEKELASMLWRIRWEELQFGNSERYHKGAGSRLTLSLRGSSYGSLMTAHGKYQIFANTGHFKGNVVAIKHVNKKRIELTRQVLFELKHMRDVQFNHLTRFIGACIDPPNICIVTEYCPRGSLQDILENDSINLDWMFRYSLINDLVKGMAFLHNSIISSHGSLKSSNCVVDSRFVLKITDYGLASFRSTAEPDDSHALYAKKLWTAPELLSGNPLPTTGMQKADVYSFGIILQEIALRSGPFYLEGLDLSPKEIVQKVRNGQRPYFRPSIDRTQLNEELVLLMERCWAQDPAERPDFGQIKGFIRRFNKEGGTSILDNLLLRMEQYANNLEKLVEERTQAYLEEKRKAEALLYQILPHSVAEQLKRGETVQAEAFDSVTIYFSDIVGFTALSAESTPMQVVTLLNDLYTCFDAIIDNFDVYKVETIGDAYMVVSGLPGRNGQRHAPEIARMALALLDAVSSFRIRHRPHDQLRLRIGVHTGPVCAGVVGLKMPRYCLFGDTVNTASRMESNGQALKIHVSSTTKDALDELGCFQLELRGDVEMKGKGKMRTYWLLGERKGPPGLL
NPR1 activator: GC-A stimulated cGMP production enhancers – HEK293 GC-A cells, cGMP TR-FRET, EC30 ANP, primary screen; actives 0.14% (n = 370,000); activation, % at 10 µM; 0% at EC30 ANP, 100% saturating ANP; AID 1671463, 2021; Atrial natriuretic peptide receptor 1 (Homo sapiens), P16066; in the data active means activation above about 40%
XiGFP reactiv: activators of inactive X chromosome reactivation, primary screen, imaging, XiGFP fibroblasts, GFP high-content imaging, set 2 | actives 0.055% (n = 360,000) | activation, % at 7.58 µM | AID 743238, 2013 | XiGFP mouse fibroblasts, % GFP-positive cells imaging, 3 d; cells co-treated with 5-aza-dC sensitizer; scaled so ellipticine positive control = 100%;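 active means mean normalized replicate activation at least 10% and every replicate at or above 10%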;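 further: 0% = median of on-plate neutral control wells and 100% = ellipticine 6 µM median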
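Material: XiGFP fibroblasts, SV40-immortalized. Buffer or medium: DMEM plus 5-aza-dC sensitizer. Compound: single concentration per compound, delivered by pin transfer. Times: 3 days compound exposure. Controls: ellipticine 6 µM.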
Vif imaging: HIV Vif self-association inhibitors, primary screen, imaging, HEK293T, single point; inhibition, % at 7.49 µM; AID 602346, 2012; HEK293T cells, Vif self-association by quenched fluorescence, 24 h; actives 0.35% (n = 340,000); in the data active means inhibition above about 50%, passing the limit was not always enough
N-glyco inh: increase of ERlucT glycosylation luciferase signal, primary screen, N-linked glycosylation inhibitor project, D54 ERlucT cells, luminescence, set 2; D54 ERlucT glycosylation luciferase reporter, 24 h; percent of 100 nM tunicamycin response; reporter increase, % at 12.5 µM; actives 0.23% (n = 360,000); AID 588692, 2011;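 active means mean luciferase reporter signal, scaled so untreated is 0 and the glycosylation-blocking control 100, at or above a set limit in every replicate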;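 further: luciferase carries N-glycosylation sites so blocking glycosylation raises the light; 0% = median of neutral control wells and 100% = median of 100 nM tunicamycin wells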
Starred values were filed as active, the others as inactive; ? = inconclusive; / = no result given. Sampled rows, rich in hits. Any-hit rate of the full collection: about 0.7%.

SMILES	CaV13 FRET inh	NPR2 activator	NPR1 activator	XiGFP reactiv	Vif imaging	N-glyco inh
CC(=O)C1=C(C)OC(N)=C(C#N)C1c1cc([N+](=O)[O-])ccc1Cl (stereo not drawn)	-4.7	-1.2	0.4	0.3	11.9	29.5*
Cc1ccc2oc(=O)c(/C=C(\O)c3cccs3)nc2c1	-36.9	-4.0	2.8	0.6	88.6*	-1.0
CC(C)C(=O)N=C1SC2CS(=O)(=O)CC2N1Cc1ccccc1 (stereo not drawn)	-14.9	-12.5	-8.8	0.0	54.9*	-1.3
CCCN1C(=O)/C(=C/c2ccc(OCC(=O)OCC)cc2)NC1=S	0.3	28.6	26.2	0.4	-7.1	1.2
O=C(COC(=O)CCc1c[nH]c2ccccc12)NCc1ccccc1	-5.1	5.3	-1.3	0.1	-1.2	-0.1
CCN(CCCNC(=O)C1CCC(=O)N1Cc1ccc(C)cc1)c1cccc(C)c1 (stereo not drawn)	/	-1.5	-5.8	/	51.5*	-0.9
CC1CCCCN1c1cc(C#N)c(C#N)cc1[N+](=O)[O-] (stereo not drawn)	/	1.9	-3.3	/	1.5	0.3
O=C(C[C@@H]1C[C@@H]2c3cc(NC(=O)CC4CC4)ccc3O[C@@H]2[C@H](CO)O1)NCc1ccccc1F	/	/	/	0.0	/	/
O=C(CCCCCCC(=O)Nc1ccccc1)NO	-2.9	-0.8	2.0	0.0	151.7*	858.4*
Cc1cc(/C=C2\SC(=S)N(Cc3ccco3)C2=O)c(C)n1-c1cccnc1	-6.0	-2.2	-1.4	/	187.1*	-10.6
CC1(C)Cc2c(C#N)c(SCC(=O)c3ccccc3)nc(N3CCOCC3)c2CO1	-6.2	16.3	10.7	/	/	-2.5
COc1ccc(N2CCN(c3cc(C)c4ccc(O)cc4n3)CC2)cc1	-7.8	-4.8	-0.8	-0.1	2.6	-0.4
CC(C)(C)C(=O)Cn1ncc(N2CCCC2)c(Br)c1=O	0.1	1.2	1.2	/	-1.5	-2.8
COc1cc(C(=O)NCC2(c3ccccc3)CCCC2)cc(OC)c1OC	-4.0	-0.1	-4.9	0.0	-17.5	0.5
OCCCCCN=c1cc(-c2ccccc2)oc2ccc(Cl)cc12	/	4.5	10.6	/	-5.6	50.9*
CCOC1=NN(c2ncc(C(F)(F)F)cc2Cl)C(=O)C1	33.9*	10.8	9.3	0.0	-1.3	-0.6
Cc1cccn2c(=O)c3cc(C#N)c(=O)n(-c4c(C)n(C)n(-c5ccccc5)c4=O)c3nc12	-4.1	4.8	3.3	/	-5.4	1.5
CCOC(=O)C1CCN(Cc2ccc(OC)c(C)c2OC)CC1	-8.0	-6.7	-3.7	/	-4.8	2.9
CCOc1ccc(-n2c(SCC(N)=O)nc3c([nH]c4ccccc43)c2=O)cc1	-6.7	-8.4	7.9	-0.2	22.5	-2.9
C[C@H](CO)N1C[C@H](C)[C@@H](CN(C)C(=O)Nc2ccccc2)OCCCC[C@H](C)Oc2ccc(NC(=O)CCC(F)(F)F)cc2C1=O	/	/	/	0.0	/	/
Cc1ccc(CNc2ccc3c(c2)OCO3)cc1	/	/	/	/	62.5*	4.9
C[C@H](CO)N1C[C@H](C)[C@H](CN(C)C(=O)Nc2cccc3ccccc23)Oc2ncc(-c3cccc(C(F)(F)F)c3)cc2C1=O	/	/	/	-0.4	/	/
CCS(=O)(=O)N[C@@H]1C=C[C@H](CC(=O)NCc2ccccn2)O[C@@H]1CO	/	/	/	0.0	/	/
COc1ccc(OC)c(/C(O)=C/C(=O)C(=O)Nc2cc(C)ccc2OC)c1	-5.6	-1.8	-8.7	/	61.0*	2.5
COc1ccc(/C=c2\s/c(=C/C(=O)c3ccc(C)cc3)[nH]c2=O)c(OC)c1	-10.1	-4.1	-0.8	2.7	96.6*	2.0
SMILES	CaV13 FRET inh	NPR2 activator	NPR1 activator	XiGFP reactiv	Vif imaging	N-glyco inh
COc1ccccc1Cc1c(-c2ccc(F)cc2)nc2ccc(Cl)cn12	-2.7	-3.6	1.8	0.0	/	0.0
COc1ccc(/C=N/Nc2ccc([N+](=O)[O-])cc2)cc1Cn1cc([N+](=O)[O-])cn1	-6.0	-0.9	-1.3	/	98.3*	-2.4
O=C(C[C@H]1CC[C@@H]2[C@H](COC[C@@H](O)CN2S(=O)(=O)c2ccc(Cl)cc2)O1)NCc1ccc(Cl)c(Cl)c1	/	/	/	0.3	/	/
Cc1ccc(Cc2cnc(NC(=O)/C(C#N)=C/c3ccc(-c4ccc([N+](=O)[O-])cc4)o3)s2)cc1	-5.2	-0.2	-1.1	/	89.0*	2.3
C=CCOC(=O)C1=C(C)NC(=S)NC1/C=C/c1ccccc1 (stereo not drawn)	-11.1	-1.6	42.9*	/	-12.3	-1.3
CCOc1ccc2[nH]c(C(=O)N/N=C/c3ccccc3OC)cc2c1	-3.8	-7.3	-8.1	-0.1	-11.2	14.4
COc1ccc2cc(C)c3nnc(SCC(=O)Nc4nc(-c5ccc(F)cc5)cs4)n3c2c1	-15.8	-3.4	2.3	0.1	-2.0	38.0*
COc1ccc(C2CC3(O)NC(=O)C(C#N)(C3C)C2(C#N)C#N)cc1 (stereo not drawn)	-11.7	2.7	-0.9	0.1	65.8*	1.4
CCS(=O)(=O)N1CCC2(CC1)CN(Cc1ccccc1OC)[C@@H](CO)c1c2c2ccc(OC)cc2n1C	/	/	/	-0.1	/	/
Cc1cccc(N2CCN(C(=O)c3cc4ccccc4oc3=O)CC2)c1C	-5.4	2.1	-0.8	-0.2	68.1*	1.5
COc1ccc(C=CC(=O)c2ccc(OC)c(OC)c2)cc1O	-7.0	-0.8	-0.5	0.0	-17.9	?
O=[N+]([O-])c1ccccc1N/N=C/c1cccc(O)c1O	-5.3	-9.5	-8.4	0.2	-2.3	-16.8
CC(OC(=O)c1ccccc1C(=O)O)c1ccccc1 (stereo not drawn)	-4.1	1.3	1.6	0.4	52.5*	1.6
Cc1ccc(S(=O)(=O)CCC(=O)OCC(=O)NCCc2ccc(F)cc2)cc1	-5.9	-4.1	-4.1	0.3	1.0	4.0
CC1(C)Cc2c(C#N)c(SCc3ccccc3)nc(N3CCOCC3)c2CO1	/	51.7*	21.2	/	-3.8	-3.5
